From ChEMBL document CHEMBL1140187, “Anti-inflammatory cembranoids from the soft corals Sinularia querciformis and Sinularia granosa” (J Nat Prod, 2008)

Columns and labels:
HEp-2 [1] = test: Cytotoxicity against human Hep2 cells by MTT method; assay type: functional; settings: HEp-2, read-out: ED50
[2] = Cytotoxicity against human Doay cells; assay type: functional, cell-based
[3] = Cytotoxicity against human Doay cells by MTT method; assay type: functional; settings: read-out: ED50
MCF7 [4] = test: Cytotoxicity against human MCF7 cells by MTT method; assay type: functional; settings: MCF7, read-out: ED50
HeLa [5] = test: Cytotoxicity against human HeLa cells; assay type: functional, cell-based
HEp-2 [6] = test: Cytotoxicity against human Hep2 cells; assay type: functional, cell-based
HeLa [7] = test: Cytotoxicity against human HeLa cells by MTT method; assay type: functional; settings: read-out: ED50
RAW264.7 [8] = test: Reduction of LPS-induced iNOS expression in mouse Raw264.7 cells at 10 uM preincubated for 5 mins before LPS challenge relative to control; assay type: functional; design: scale not given: the % may be the effect or the level left
Method in brief: (§1)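 RAW 264.7 murine macrophages grown in DMEM with 10% heat-inactivated FBS at 37 °C, 5% CO2, plated at 3 × 10^6 cells per 60 mm dish. Compound added 5 min before LPS (0.01 µg/mL), then 16 h incubation. Lysates were analysed by Western blot against iNOS and COX-2 (1:1000), with β-actin as loading control and ECL detection. Band IOD was expressed relative to the LPS-only control; one-way ANOVA with Student-Newman-Keuls test.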

RAW264.7 [9] = test: Reduction of LPS-induced COX2 expression in mouse Raw264.7 cells at 10 uM preincubated for 5 mins before LPS challenge relative to control; assay type: functional; design: scale not given: the % may be the effect or the level left; method in brief: as §1
MCF7 [10] = test: Cytotoxicity against human MCF7 cells; assay type: functional, cell-based

SMILES | EC50 (HEp-2 [1]) [µg/mL] | IC50 [2] [µg/mL] | EC50 [3] [µg/mL] | EC50 (MCF7 [4]) [µg/mL] | IC50 (HeLa [5]) [µg/mL] | IC50 (HEp-2 [6]) [µg/mL] | EC50 (HeLa [7]) [µg/mL] | Activity (RAW264.7 [8]) [%] | Activity (RAW264.7 [9]) [%] | IC50 (MCF7 [10]) [µg/mL]
C=C1C(=O)O[C@]2(C)CC[C@@H]1C[C@H](O)[C@@]1(C)CC[C@H](O1)[C@](C)(O)CC[C@H]2OC(C)=O [QUERCIFORMOLIDE B] | > 20 | > 20 | > 20 | > 20 | > 20 | > 20 | > 20 |  |  | 
C=C1C(=O)O[C@]2(C)CC[C@@H]1C[C@H](OC(C)=O)[C@@]1(C)CC[C@H](O1)[C@](C)(O)CCC2=O | > 20 | > 20 | > 20 | > 20 | > 20 | > 20 | > 20 | 20.3 | 14 | 
C=C1C(=O)O[C@]2(C)CC[C@@H]1C[C@H](O)[C@@]1(C)CC[C@H](O1)[C@](C)(O)CC[C@H]2O [QUERCIFORMOLIDE D] | > 20 | > 20 | > 20 | > 20 | > 20 | > 20 | > 20 |  |  | 
C=C1C(=O)O[C@]2(C)CC[C@@H]1C[C@H](O)[C@@]1(C)CC[C@H](O1)C(=C)CC[C@H]2OC(C)=O [GRANOSOLIDE A] | > 20 | > 20 | > 20 | > 20 | > 20 | > 20 | > 20 |  |  | 
C=C1C(=O)O[C@]2(C)CC[C@@H]1C[C@H](OC(C)=O)[C@@]1(C)CC[C@H](O1)C(=C)CC[C@H]2OC(C)=O [GRANOSOLIDE B] | > 20 | > 20 | > 20 | > 20 | > 20 | > 20 | > 20 |  |  | 
C=C1C(=O)O[C@]2(C)CC[C@@H]1C[C@H](O)[C@@]1(C)CC[C@H](OC(C)=O)[C@@](C)(CCC2=O)O1 [QUERCIFORMOLIDE A] | > 20 | > 20 | > 20 | > 20 | > 20 | > 20 | > 20 |  |  | > 20
C=C1C(=O)O[C@]2(C)CC[C@@H]1C[C@H](O)[C@@]1(C)CC[C@H](O1)[C@](C)(O)CCC2=O | > 20 | > 20 | > 20 | > 20 | > 20 | > 20 | > 20 |  | 17.4 | 
C=C1C(=O)O[C@]2(C)CC[C@@H]1C[C@H](OC(C)=O)[C@@]1(C)CC[C@H](O1)[C@](C)(O)CC[C@H]2OC(C)=O [QUERCIFORMOLIDE C] | > 20 | > 20 | > 20 | > 20 | > 20 | > 20 | > 20 | 23.7 |  | 
